Data: ChEMBL document CHEMBL4613292, “5,6-Dihydroxypyrimidine Scaffold to Target HIV-1 Nucleocapsid Protein” (ACS Med Chem Lett, 2020)
Activity calls are given as the source filed them. No cut-off for these calls is given here.

Assays:
[1] = (§1) Inhibition of HIV1 Nucleocapsid protein (11 to 55 residues) assessed as reduction in NC-induced cTAR DNA destabilization by measuring intrinsic fluorescence using Alexa488-5'-cTAR-3'-Dabcyl oligonucleotide as substrate at 20 degree C incubated for 15 mins by fluorescence assay; parameters: species or system Human immunodeficiency virus 1
In short: (§2)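 Fluorescence NC-inhibition assay following destabilisation of cTAR DNA, the complement of the HIV-1 transactivation response element, dual-labelled with Alexa488 dye and Dabcyl quencher. NC protein at 1 μM, so the lowest measurable IC50 is 0.5 μM.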

[2] = tested on: Human immunodeficiency virus 1; test: (§3) Antiviral activity against wild-type HIV1 NL4-3 infected in human TZM-bl cells infected with supernatants from virus-infected human MT2 cells treated with compound for 48 to 72 hrs assessed as reduction in viral replication after 2 days by bright Glo-luciferase reporter gene assay based BiCycle assay; assay type: functional, organism-based; conditions: Human immunodeficiency virus 1, NL4-3, TZM
In short: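 Two-round cell assay over the full replication cycle: MT-2 T cells are infected with wild-type reference strain NL4-3 in the first round, and reporter TZM-bl cells are infected in the second round. Values are given as mean ± deviation.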

[3] = Cytotoxicity against human HeLa cells assessed as reduction in cell viability; assay type: cell-based
[4] = as §3, with “Selectivity index, ratio of CC50 for human HeLa cells assessed as reduction in cell viability to EC50 for” for “Antiviral activity against”; assay type: toxicity; conditions: read-out: Ratio CC50/EC50
In short: (§4)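 Selectivity index is CC50 from the respective cytotoxicity assay (HeLa or PBMC) divided by EC50 from the two-round MT-2/TZM-bl NL4-3 assay.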

[5] = Cytotoxicity against phytohemagglutinin and interleukin-2-stimulated human PBMC cells assessed as reduction in cell viability measured after 7 days by MTS assay; assay type: cell-based
[6] = as §3, with “Selectivity index, ratio of CC50 for human PBMC cells stimulated with phytohemagglutinin and interleukin-2 assessed as reduction in cell viability measured after 7 days by MTS assay to EC50 for” for “Antiviral activity against”; assay type: toxicity; conditions: read-out: Ratio CC50/EC50; in short: as §4
[7] = tested on: Human immunodeficiency virus 1; test: Antiviral activity against PI-resistant HIV1 11808; assay type: functional, organism-based; conditions: Human immunodeficiency virus 1, 11808
[8] = tested on: Human immunodeficiency virus 1; test: Antiviral activity against NRTI-resistant HIV1 7401; assay type: functional, organism-based; conditions: Human immunodeficiency virus 1, 7401
[9] = tested on: Human immunodeficiency virus 1; test: Antiviral activity against NNRTI-resistant HIV1 12231; assay type: functional, organism-based; conditions: Human immunodeficiency virus 1, 12231
[10] = tested on: Human immunodeficiency virus 1; test: Antiviral activity against INI-resistant HIV1 11845; assay type: functional, organism-based; conditions: Human immunodeficiency virus 1, 11845
[11] = tested on: Human immunodeficiency virus 1; test: as §1, with “Ratio” for “Inhibition”, “of IC50 for PI-resistant HIV1 11808 Nucleocapsid protein (11 to 55 residues) using Alexa488-5'-cTAR-3'-Dabcyl oligonucleotide as substrate to IC50 for” for “of”
[12] = tested on: Human immunodeficiency virus 1; test: as §1, with “Ratio” for “Inhibition”, “of IC50 for NRTI-resistant HIV1 7401 Nucleocapsid protein (11 to 55 residues) using Alexa488-5'-cTAR-3'-Dabcyl oligonucleotide as substrate to IC50 for” for “of”
[13] = tested on: Human immunodeficiency virus 1; test: as §1, with “Ratio” for “Inhibition”, “of IC50 for NNRTI-resistant HIV1 12231 Nucleocapsid protein (11 to 55 residues) using Alexa488-5'-cTAR-3'-Dabcyl oligonucleotide as substrate to IC50 for” for “of”
[14] = tested on: Human immunodeficiency virus 1; test: as §1, with “Ratio” for “Inhibition”, “of IC50 for INI-resistant HIV1 11845 Nucleocapsid protein (11 to 55 residues) using Alexa488-5'-cTAR-3'-Dabcyl oligonucleotide as substrate to IC50 for” for “of”
[15] = Half life in mouse plasma at 3 uM by LC-MS/MS analysis; assay type: ADME, cell-free
[16] = Half life in mouse hepatocytes at 3 uM by LC-MS/MS analysis; assay type: ADME, cell-based, Hepatocyte
[17] = Half life in human hepatocytes at 3 uM by LC-MS/MS analysis; assay type: ADME, cell-based, Hepatocyte
[18] = target: Voltage-gated inwardly rectifying potassium channel KCNH2 (Homo sapiens, UniProt Q12809); test: Displacement of Tracer Red from human ERG measured after 4 hrs by fluorescence polarization assay
Cytochrome P450 1A2 = target: T1, Cytochrome P450 1A2 (Homo sapiens, UniProt P05177); test: Inhibition of human microsomal CYP1A2 expressed in baculovirus infected insect cells using luciferin-1A2 as substrate preincubated with enzyme-substrate mixture for 30 mins followed by further incubation with NADPH for 30 mins by CYP450 luciferase Glo assay; assay type: ADME
T1 sequence (P05177 whole entry): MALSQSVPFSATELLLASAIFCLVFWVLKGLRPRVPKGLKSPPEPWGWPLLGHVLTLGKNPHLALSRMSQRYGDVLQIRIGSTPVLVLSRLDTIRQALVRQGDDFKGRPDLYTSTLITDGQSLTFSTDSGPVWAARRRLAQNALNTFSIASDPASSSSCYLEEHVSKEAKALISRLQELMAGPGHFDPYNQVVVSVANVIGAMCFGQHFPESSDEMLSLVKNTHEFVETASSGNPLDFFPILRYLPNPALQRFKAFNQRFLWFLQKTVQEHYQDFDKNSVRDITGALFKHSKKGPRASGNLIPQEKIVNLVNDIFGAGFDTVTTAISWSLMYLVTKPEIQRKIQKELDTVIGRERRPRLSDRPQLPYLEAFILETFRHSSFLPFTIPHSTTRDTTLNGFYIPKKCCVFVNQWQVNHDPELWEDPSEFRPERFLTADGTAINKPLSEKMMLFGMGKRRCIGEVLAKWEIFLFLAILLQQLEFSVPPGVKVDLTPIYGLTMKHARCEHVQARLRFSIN

Cytochrome P450 2D6 = Cytochrome P450 2D6 (Homo sapiens, UniProt P10635); test: Inhibition of human microsomal CYP2D6 expressed in baculovirus infected insect cells using luciferin-ME as substrate preincubated with enzyme/substrate mixture for 30 mins followed by further incubation with NADPH for 30 mins by CYP450 luciferase Glo assay; assay type: ADME
Cytochrome P450 3A4 = Cytochrome P450 3A4 (Homo sapiens, UniProt P08684); test: Inhibition of human microsomal CYP3A4 expressed in baculovirus infected insect cells using luciferin-IPA as substrate preincubated with enzyme/substrate mixture for 30 mins followed by further incubation with NADPH for 30 mins by CYP450 luciferase Glo assay; assay type: ADME
[19] = Half life in C57BL/6 mouse at 2 mg/kg, iv or 5 mg/kg, po administered as single dose measured up to 24 hrs by LC-MS/MS analysis; assay type: ADME, organism-based; conditions: in vivo
[20] = Volume of distribution at steady state in C57BL/6 mouse at 2 mg/kg, iv or 5 mg/kg, po administered as single dose measured up to 24 hrs by LC-MS/MS analysis; assay type: ADME, organism-based; conditions: in vivo, read-out: Vdss
[21] = Clearance in C57BL/6 mouse at 2 mg/kg, iv or 5 mg/kg, po administered as single dose measured up to 24 hrs by LC-MS/MS analysis; assay type: ADME, organism-based; conditions: in vivo
[22] = Oral bioavailability in C57BL/6 mouse at 5 mg/kg administered as single dose measured up to 24 hrs by LC-MS/MS analysis; assay type: ADME, organism-based; conditions: in vivo
In short: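 C57BL/6 mice were dosed 5 mg/kg orally, with a 2 mg/kg iv reference arm. Plasma was sampled at eight time points up to 24 h.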

[23] = target: Human immunodeficiency virus type 1 integrase (Human immunodeficiency virus 1) (UniProt Q7ZJM1); test: Inhibition of wild type recombinant HIV1 His6-tagged integrase expressed in Escherichia coli BL21 using 18 nucleotide 3'-biotin labeled DNA acceptor as substrate upto 10 uM preincubated for 1 hr followed by substrate addition and further incubated for 90 mins in presence of recombinant LEDGF/p75 by HTRF assay
[24] = tested on: Human immunodeficiency virus 1; test: as §1; in short: as §2

Sequence of Human immunodeficiency virus type 1 integrase (Human immunodeficiency virus 1) (Q7ZJM1 as listed by the source): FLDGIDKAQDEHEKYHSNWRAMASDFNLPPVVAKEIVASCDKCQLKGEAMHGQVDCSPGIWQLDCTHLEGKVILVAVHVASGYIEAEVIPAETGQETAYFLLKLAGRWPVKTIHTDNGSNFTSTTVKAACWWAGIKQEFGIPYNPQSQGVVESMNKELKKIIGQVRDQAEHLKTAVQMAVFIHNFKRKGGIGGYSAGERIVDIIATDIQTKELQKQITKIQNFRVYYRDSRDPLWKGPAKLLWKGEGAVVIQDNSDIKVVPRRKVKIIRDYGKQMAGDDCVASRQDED
Sequence of Voltage-gated inwardly rectifying potassium channel KCNH2 (Q12809 whole entry): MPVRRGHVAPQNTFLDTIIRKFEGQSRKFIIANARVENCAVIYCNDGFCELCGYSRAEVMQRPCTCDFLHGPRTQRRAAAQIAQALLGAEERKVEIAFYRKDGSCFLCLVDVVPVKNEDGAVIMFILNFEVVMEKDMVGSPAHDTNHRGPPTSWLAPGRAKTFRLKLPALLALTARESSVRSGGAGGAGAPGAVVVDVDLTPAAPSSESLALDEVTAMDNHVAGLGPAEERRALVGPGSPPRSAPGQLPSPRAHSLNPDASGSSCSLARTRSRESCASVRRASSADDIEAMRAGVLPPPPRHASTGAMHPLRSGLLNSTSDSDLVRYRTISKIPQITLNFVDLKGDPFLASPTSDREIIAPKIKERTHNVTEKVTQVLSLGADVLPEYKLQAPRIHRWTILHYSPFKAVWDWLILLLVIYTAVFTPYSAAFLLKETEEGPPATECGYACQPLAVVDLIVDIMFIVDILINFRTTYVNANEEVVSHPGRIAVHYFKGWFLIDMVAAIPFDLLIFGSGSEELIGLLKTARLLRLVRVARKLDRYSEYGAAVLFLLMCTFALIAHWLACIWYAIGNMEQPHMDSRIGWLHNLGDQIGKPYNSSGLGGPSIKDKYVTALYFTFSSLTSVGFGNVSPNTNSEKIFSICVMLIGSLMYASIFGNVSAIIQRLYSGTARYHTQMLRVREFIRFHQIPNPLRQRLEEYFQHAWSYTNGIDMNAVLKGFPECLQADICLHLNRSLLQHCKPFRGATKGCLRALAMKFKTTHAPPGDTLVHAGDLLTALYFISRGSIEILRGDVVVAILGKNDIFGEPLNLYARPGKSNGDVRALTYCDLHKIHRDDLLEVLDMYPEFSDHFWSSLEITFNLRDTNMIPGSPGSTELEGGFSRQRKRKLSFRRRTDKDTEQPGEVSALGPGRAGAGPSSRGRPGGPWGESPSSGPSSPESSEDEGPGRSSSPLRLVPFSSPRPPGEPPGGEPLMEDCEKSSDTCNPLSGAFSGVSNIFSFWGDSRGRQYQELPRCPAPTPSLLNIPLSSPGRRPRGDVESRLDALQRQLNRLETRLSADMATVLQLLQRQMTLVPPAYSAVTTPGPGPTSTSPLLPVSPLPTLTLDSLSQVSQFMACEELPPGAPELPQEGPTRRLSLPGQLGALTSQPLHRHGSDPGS
Sequence of Cytochrome P450 3A4 (P08684 whole entry): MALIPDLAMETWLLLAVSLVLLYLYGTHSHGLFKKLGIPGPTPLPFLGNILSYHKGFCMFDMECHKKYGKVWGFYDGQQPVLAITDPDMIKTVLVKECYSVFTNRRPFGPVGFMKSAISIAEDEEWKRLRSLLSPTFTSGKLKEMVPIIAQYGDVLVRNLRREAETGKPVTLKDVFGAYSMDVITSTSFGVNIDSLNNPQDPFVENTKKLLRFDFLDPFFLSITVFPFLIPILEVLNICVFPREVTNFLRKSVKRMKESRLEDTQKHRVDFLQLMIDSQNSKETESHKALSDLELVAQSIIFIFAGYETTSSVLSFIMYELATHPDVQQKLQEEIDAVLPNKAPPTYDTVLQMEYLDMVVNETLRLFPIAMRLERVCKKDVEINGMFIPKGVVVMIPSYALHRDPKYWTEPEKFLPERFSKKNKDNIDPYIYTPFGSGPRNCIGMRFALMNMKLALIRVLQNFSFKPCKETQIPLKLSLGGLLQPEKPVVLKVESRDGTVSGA
Sequence of Cytochrome P450 2D6 (P10635 whole entry): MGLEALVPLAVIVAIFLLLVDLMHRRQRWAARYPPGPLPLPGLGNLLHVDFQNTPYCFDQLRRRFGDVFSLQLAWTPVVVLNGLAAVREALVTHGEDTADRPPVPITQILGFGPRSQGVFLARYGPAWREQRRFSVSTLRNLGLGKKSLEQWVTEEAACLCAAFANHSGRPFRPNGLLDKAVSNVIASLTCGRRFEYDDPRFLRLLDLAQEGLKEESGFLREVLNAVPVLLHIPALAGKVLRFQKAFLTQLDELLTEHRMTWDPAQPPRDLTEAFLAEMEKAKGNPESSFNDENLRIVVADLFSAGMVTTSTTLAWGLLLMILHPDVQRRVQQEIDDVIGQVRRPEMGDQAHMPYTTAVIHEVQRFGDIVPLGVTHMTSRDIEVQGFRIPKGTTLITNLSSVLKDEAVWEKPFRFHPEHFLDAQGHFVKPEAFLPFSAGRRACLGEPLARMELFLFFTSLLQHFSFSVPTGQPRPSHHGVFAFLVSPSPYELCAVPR

Row | Compound | IC50 ([1]; read-out: IC50) | EC50 [2] | CC50 [3] | selectivity ratio [4] | CC50 at 168 h [5] | selectivity ratio at 7 days [6] | further results
1 | C[C@@H](NC(=O)c1nc(-c2nccc3ccccc23)nc(O)c1O)C1CCCCC1 | 4 µM | 0.1 µM | 2.1 µM | 21 | 5 µM | 50 | EC50 [7]: 0.16 µM; EC50 [8]: 0.13 µM; EC50 [9]: 0.21 µM; EC50 [10]: 0.09 µM; Ratio IC50 [11]: 1.6; Ratio IC50 [12]: 1.3; Ratio IC50 [13]: 2; Ratio IC50 [14]: 0.9; half-life at 3 µM [15]: 3.7 h; half-life at 3 µM [16]: 1.7 h; half-life at 3 µM [17]: 2.6 h; IC50 [18]: > 30 µM; IC50 (Cytochrome P450 1A2): > 30 µM; IC50 (Cytochrome P450 2D6): > 30 µM; IC50 (Cytochrome P450 3A4): > 30 µM; half-life [19]: 1.1 h; Vd [20]: 0.8 L/kg; clearance [21]: 30.2 mL/min/kg; bioavailability [22]: 26%; inhibition [23]: inactive
2 | C[C@@H](NC(=O)c1nc(-c2ccccn2)nc(O)c1O)C1CCCCC1 | 42 µM | 0.7 µM | 3.2 µM | 5 | 3 µM | 4 | –
3 | C[C@@H](NC(=O)c1nc(-c2ccc(C(F)(F)F)cn2)nc(O)c1O)C1CCCCC1 | 23 µM | – | – | – | – | – | –
4 | Cc1cccc(-c2nc(O)c(O)c(C(=O)N[C@H](C)C3CCCCC3)n2)n1 | 20 µM | – | – | – | – | – | –
5 | O=C(NCC1CCCCC1)c1nc(-c2ccccn2)nc(O)c1O | 167 µM | 1.2 µM | 3.6 µM | 3 | 2.6 µM | 2 | inhibition [23]: inactive
6 | CC(Cc1nc(-c2ccc(O)c(O)c2)cs1)n1cc(Cl)cn1 (centres undefined) | 110 µM | – | – | – | – | – | –
7 | O=C(NCc1ccccc1)c1nc(-c2ccccn2)nc(O)c1O | – | – | – | – | – | – | IC50 [1]: Not Active
8 | C[C@H](NC(=O)c1nc(-c2ccccn2)nc(O)c1O)C1CCCCC1 | 47 µM | 0.2 µM | 0.6 µM | 3 | 2.4 µM | 12 | –
9 | CCNC(=O)c1nc(-c2ccccn2)nc(O)c1O | – | – | – | – | – | – | IC50 [1]: Not Active
10 | Cc1ccc(-c2nc(O)c(O)c(C(=O)N[C@H](C)C3CCCCC3)n2)nc1 | – | – | – | – | – | – | IC40 [24]: 20 µM
11 | O=C(NCC1CCCCC1)c1nc(-c2ccccc2)nc(O)c1O | – | – | – | – | – | – | IC50 [1]: Not Active
12 | CC(Cc1ccc(O)c(O)c1)C(C)Cc1ccc(O)c(O)c1 (centres undefined) [NORDIHYDROGUAIARETIC ACID] | 26 µM | – | – | – | – | – | –
13 | C[C@@H](NC(=O)c1nc(-c2cccc(C(F)(F)F)n2)nc(O)c1O)C1CCCCC1 | – | – | – | – | – | – | IC35 [24]: 20 µM
